{"source": "paper PMC11951523", "about": "(Genome Biology, 2025)", "key": {"SpyCas9 [1]": {"target": "T1, SpyCas9 (Streptococcus pyogenes serotype M1, UniProt Q99ZW2)", "test": "biochemical", "conditions": "Spy Cas9"}, "SauCas9 [2]": {"target": "T2, SauCas9 (Staphylococcus aureus, UniProt J7RUA5)", "T2 sequence (J7RUA5 1-1053)": "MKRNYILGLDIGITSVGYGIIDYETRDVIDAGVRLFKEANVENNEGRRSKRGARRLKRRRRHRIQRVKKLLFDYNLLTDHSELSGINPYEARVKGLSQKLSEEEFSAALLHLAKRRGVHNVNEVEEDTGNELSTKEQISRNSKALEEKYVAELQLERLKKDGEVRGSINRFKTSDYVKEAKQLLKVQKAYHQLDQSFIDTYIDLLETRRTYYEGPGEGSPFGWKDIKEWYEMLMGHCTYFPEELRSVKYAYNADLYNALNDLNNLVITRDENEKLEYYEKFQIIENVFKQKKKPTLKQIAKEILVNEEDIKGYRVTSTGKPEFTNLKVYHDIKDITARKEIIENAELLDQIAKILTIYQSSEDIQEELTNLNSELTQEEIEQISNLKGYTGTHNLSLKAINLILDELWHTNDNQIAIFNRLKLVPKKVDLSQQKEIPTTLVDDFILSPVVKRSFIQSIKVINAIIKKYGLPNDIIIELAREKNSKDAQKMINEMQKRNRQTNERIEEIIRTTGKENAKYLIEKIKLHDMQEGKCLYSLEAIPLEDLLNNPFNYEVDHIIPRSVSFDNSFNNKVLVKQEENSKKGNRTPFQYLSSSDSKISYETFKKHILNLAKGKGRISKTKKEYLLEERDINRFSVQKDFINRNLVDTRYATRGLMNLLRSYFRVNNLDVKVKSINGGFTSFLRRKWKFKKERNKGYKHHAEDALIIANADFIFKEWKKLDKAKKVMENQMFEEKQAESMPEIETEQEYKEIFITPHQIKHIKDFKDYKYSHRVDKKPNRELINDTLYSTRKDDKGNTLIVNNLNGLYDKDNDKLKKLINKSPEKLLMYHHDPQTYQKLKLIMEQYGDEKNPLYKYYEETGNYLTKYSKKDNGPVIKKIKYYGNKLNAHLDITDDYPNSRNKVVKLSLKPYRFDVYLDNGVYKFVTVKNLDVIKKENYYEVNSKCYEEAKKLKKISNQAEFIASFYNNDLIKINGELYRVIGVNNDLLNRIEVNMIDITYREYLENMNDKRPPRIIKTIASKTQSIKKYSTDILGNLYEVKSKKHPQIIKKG", "test": "In vitro purified enzyme activity assay for SauCas9", "type": "biochemical", "conditions": "Sau Cas9"}, "SpyCas9 [3]": {"target": "T1, SpyCas9", "test": "Surface plasmon resonance assay", "type": "binding", "summary_of_the_method": "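His-tagged SpyCas9, Ni–NTA purified and imidazole-eluted, amine-coupled to a CM5 chip at 100 μg/ml. Test compounds were diluted in 1× PBST to a series of concentrations and injected at 30 μl/min, with 120 s association and 120 s dissociation. Equilibrium KD was fitted from the response curves.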"}, "FnoCas12a": {"target": "FnoCas12a (Francisella tularensis subsp. novicida, UniProt A0Q7Q2)", "type": "biochemical"}, "LbaCas12a": {"tested_on": "LbaCas12a", "test": "LbaCas12a activity assay", "type": "biochemical, Lachnospiraceae bacterium", "conditions": "for effect on the activity of LbaCas12a: complete inhibition refers to 50 μM or above"}, "[4]": {"tested_on": "EcoRI or KpnI endonuclease", "test": "EcoRI or KpnI endonuclease activity assay with 2.5 kb linear DNA", "type": "biochemical"}, "SpyCas9 [5]": {"tested_on": "SpyCas9", "conditions": "read-out: IC50 in the in vitro DNA cleavage assay; cited from earlier work"}, "SpyCas9 [6]": {"target": "T1, SpyCas9", "test": "Two-plasmid-based bacterial survival assay", "type": "cell-based", "conditions": "read-out: IC50, bacteria-based assay, Spy Cas9, bacterial survival assay using pCas and pTarget-sgSSEA plasmids, E. coli MG1655", "summary_of_the_method": "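E. coli MG1655 competent cells carrying pCas (SpyCas9) electroporated with pTarget-sgSSEA, or the pT-sgControl plasmid as reference. Test compound added to the electroporated bacteria for 1.5 h at 32 °C, then plated on LB with kanamycin and spectinomycin and incubated overnight. Colonies counted and expressed as a percentage of the compound-treated sgControl strain at the same concentration (100%).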"}, "SpyCas9 [7]": {"target": "T1, SpyCas9", "test": "GFP-disruption assay in HEK293FT cells", "type": "cell-based", "conditions": "read-out: IC50, cell-based assay; Spy Cas9; GFP-disruption assay, PX459-SpyCas9 and pGL3-sgGFP plasmids, HEK293FT cells"}, "SpyCas9 [8]": {"target": "T1, SpyCas9", "type": "cell-based", "conditions": "read-out: IC50, cell-based assay; Spy Cas9; TIDE analysis, editing efficiency for COSMC or EMX1 loci in HEK293FT cells", "summary_of_the_method": "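HEK293FT cells, ~2 × 10^5 per well, were seeded 1 day before transfection (Lipofectamine 3000) with 1 μg PX459-SpyCas9-sgCOSMC, -sgEMX1 or -sgControl. Test compound was added 0 or 6 h post-transfection, and cells were kept 24 h at 37 °C, then selected with 2.5 μg/ml puromycin for 36–48 h. Target loci were PCR-amplified, Sanger-sequenced and scored by TIDE.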"}, "SauCas9 [9]": {"target": "T2, SauCas9", "test": "SauCas9-mediated genome editing of COSMC in HEK293FT cells, TIDE analysis", "type": "cell-based", "conditions": "read-out: IC50, cell-based assay; Sau Cas9; TIDE analysis, editing efficiency for COSMC in HEK293FT cells", "summary_of_the_method": "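HEK293FT wt cells were co-transfected (Lipofectamine 3000) with 1 μg miniCMV-SaCas9 and 1 μg pGL3 carrying sgCOSMC-Sau or sgControl. Test compound was added right after transfection for 24 h, followed by 2.5 μg/ml puromycin selection. The COSMC locus was PCR-amplified (40 cycles), Sanger-sequenced, and editing efficiency was obtained by TIDE analysis.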"}, "BE4 base editor": {"target": "BE4 base editor (Streptococcus pyogenes, UniProt Q99ZW2, D10A)", "test": "BE4-mediated base editing of EMX1 in HEK293FT cells, EditR analysis", "type": "cell-based", "conditions": "read-out: IC50, cell-based assay; BE4 base editing efficiency for EMX1 loci, HEK293FT cells"}, "[10]": {"tested_on": "SpyCas9-mediated genome editing of PCSK9", "test": "SpyCas9-mediated anti-PCSK9 mouse model by hydrodynamic injection", "type": "in vivo, BALB/c mice", "summary_of_the_method": "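On days 1, 4 and 7, 90 μg PX459-SpyCas9-sgPCSK9 or -sgControl in 2 ml saline was injected hydrodynamically into the tail vein over 5–8 s. Orbital blood (~100 μl) was taken days 2, 5 and 8, and heparin plasma (20 μl) was assayed by PCSK9 ELISA.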"}, "E. coli MG1655": {"tested_on": "E. coli MG1655", "test": "Toxicity to bacteria in the two-plasmid-based bacterial survival assay", "type": "cell-based", "conditions": "MG1655, bacterial survival assay", "summary_of_the_method": "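MG1655 pCas-competent cells were electroporated with pT-sgControl. Test compound was added to 700 μl LB immediately afterwards and incubated 1.5 h at 32 °C, then plated on LB agar with kanamycin and spectinomycin (100 μg/ml each). Colonies were counted after overnight incubation; biological replicates n = 3.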"}, "[11]": {"conditions": "in humans; cited from earlier work"}, "[12]": {"conditions": "read-out: IC50, in vitro purified enzyme assay, linear substrates (87 bp oligonucleotide)"}, "[13]": {"conditions": "read-out: IC50, in vitro purified enzyme assay, supercoil (circular) plasmid substrate"}}, "note": "Read-outs that look alike come from different tables or passages of the source."}
{"compound": "CCCCC(CC)COC(=O)CC(C(=O)OCC(CC)CCCC)S(=O)(=O)O", "note": "(stereo not shown) [Docusate]", "values": [{"measurement": "IC50", "setting": "SpyCas9 [1]; IC50, in vitro purified enzyme assay, linear substrates (87 bp oligonucleotide or 2.5 kb linear DNA)", "value": "20 to 50", "unit": "µM"}, {"measurement": "IC50", "setting": "SpyCas9 [1]; IC50, in vitro purified enzyme assay, supercoil (circular) plasmid substrate pcDNA3.1/CT-GFP", "value": "10 to 20", "unit": "µM"}, {"measurement": "IC50", "setting": "SauCas9 [2]; IC50, in vitro purified enzyme assay, linear substrates (87 bp oligonucleotide)", "value": "12.5 to 25", "unit": "µM"}, {"measurement": "IC50", "setting": "SauCas9 [2]; IC50, in vitro purified enzyme assay, supercoil (circular) plasmid substrate", "value": "25 to 50", "unit": "µM"}, {"measurement": "Kd", "setting": "SpyCas9 [3]", "value": "12.8 to 56.4", "unit": "µM"}, {"measurement": "effect on the activity of FnoCas12a", "setting": "FnoCas12a", "value": "completely inhibit"}, {"measurement": "selectivity of inhibition between SpyCas9 (Type II-A) and FnoCas12a (Type V)", "setting": "FnoCas12a", "value": "less than 5 folds"}, {"measurement": "selectivity of inhibition between SpyCas9 (Type II-A) and LbaCas12a (Type V)", "setting": "LbaCas12a", "value": "less than 5 folds"}, {"measurement": "effect on the activity of LbaCas12a", "setting": "LbaCas12a", "value": "completely inhibit"}, {"measurement": "selectivity for Cas9 over other endonucleases EcoRI and KpnI", "setting": "[4]", "value": "~ 5 folds"}]}
{"compound": "Cc1ccc(S(=O)(=O)N2CC[C@@H]3[C@H](CO)Nc4ccc(-c5ccccc5F)cc4[C@@H]32)cc1", "note": "[BRD0539]", "values": [{"measurement": "IC50", "setting": "SauCas9 [2]; [12]", "value": "10 to 20", "unit": "µM"}, {"measurement": "IC50", "setting": "SauCas9 [2]; [13]", "value": "~50", "unit": "µM"}, {"measurement": "IC50", "setting": "SpyCas9 [5]", "value": 22, "unit": "µM"}]}
{"compound": "CN[C@H]1C(=O)N[C@@H]2Cc3ccc(cc3)Oc3cc4cc(c3O[C@@H]3O[C@H](C(=O)O)[C@@H](O)[C@H](O)[C@H]3NC(=O)CCCCCCCCC(C)C)Oc3ccc(cc3Cl)[C@@H](O)[C@@H]3NC(=O)[C@H](NC(=O)[C@@H]4NC(=O)[C@@H](NC2=O)c2cc(cc(O)c2Cl)Oc2cc1ccc2O)c1ccc(O)c(c1)-c1c(O[C@H]2O[C@H](CO)[C@@H](O)[C@H](O)[C@@H]2O)cc(O)cc1[C@@H](C(=O)NCCCN(C)C)NC3=O", "note": "[Dalbavancin]", "values": [{"measurement": "IC50", "setting": "SpyCas9 [1]; read-out: IC50, in vitro purified enzyme assay, linear substrates (87 bp oligonucleotide or 2.5 kb linear DNA)", "value": "~5", "unit": "µM"}, {"measurement": "IC50", "setting": "SpyCas9 [1]; read-out: IC50, in vitro purified enzyme assay, supercoil (circular) plasmid substrate pcDNA3.1/CT-GFP", "value": "10 to 20", "unit": "µM"}, {"measurement": "IC50", "setting": "SauCas9 [2]; [12]", "value": "~25", "unit": "µM"}, {"measurement": "IC50", "setting": "SauCas9 [2]; [13]", "value": "12.5 to 25", "unit": "µM"}, {"measurement": "IC50", "setting": "SpyCas9 [6]", "value": "12.5 to 25", "unit": "µM"}, {"measurement": "IC50", "setting": "SpyCas9 [6]; listed as dalbavancin", "value": "~12.5", "unit": "µM"}, {"measurement": "IC50", "setting": "SpyCas9 [7]", "value": "~10", "unit": "µM"}, {"measurement": "IC50", "setting": "SpyCas9 [8]", "value": "~10", "unit": "µM"}, {"measurement": "IC50", "setting": "SauCas9 [9]", "value": "~10", "unit": "µM"}, {"measurement": "IC50", "setting": "BE4 base editor", "value": "10 to 20", "unit": "µM"}, {"measurement": "effect on the activity of FnoCas12a", "setting": "FnoCas12a", "value": "inactive to or weakly inhibited"}, {"measurement": "effect on the activity of LbaCas12a", "setting": "LbaCas12a", "value": "inactive to or weakly inhibited"}, {"measurement": "selectivity for Cas9 over other endonucleases EcoRI and KpnI", "setting": "[4]", "value": "more than 10 folds"}, {"measurement": "effect on the basal level of PCSK9 in vehicle-treated (sgControl) mice", "setting": "[10]; 160 mg/kg", "value": "did not interfere"}, {"measurement": "preventive effect on loss of plasma PCSK9", "setting": "[10]; high doses of 80 or 160 mg/kg, 2nd or 3rd treatment cycle", "value": "strong preventive effects"}, {"measurement": "toxicity to E. coli", "setting": "E. coli MG1655", "value": "did not appear to be much toxic"}, {"measurement": "elimination half-time (t1/2 value)", "setting": "[11]", "value": "~ 1 week"}, {"measurement": "site of metabolism / elimination", "setting": "[11]", "value": "largely eliminated in the kidney"}]}
